Measurements from ChEMBL document CHEMBL4196023, “Cyclic peptide inhibitors of lysine-specific demethylase 1 with improved potency identified by alanine scanning mutagenesis” (Eur J Med Chem, 2018).
The source made the active and inactive calls. The rule behind the calls is not given here. Positions of bridges follow the written chain, without caps; N, C: chain ends. Residues, ends and D or L forms follow the SMILES beside them. *: point of attachment. Stearoyl = CCCCCCCCCCCCCCCCCC(=O)*

Assays:
K562 [1] = assay: Antiproliferative activity against human K562 cells assessed as cell death at 100 uM after 72 hrs by MTS assay relative to control; assay type: functional
K562 [2] = assay: Antiproliferative activity against human K562 cells assessed as cell death at 1 uM after 72 hrs by MTS assay relative to control; assay type: functional
Calu-6 [3] = assay: Inhibition of cell proliferation in human Calu6 cells up to 1 uM after 72 hrs by MTS assay; assay type: functional, cell-based
Summary of the method: (§1)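 Calu-6 cells grown in EMEM with 10% FBS. Seeded at 2,000 cells/well and attached for one day, then treated 72 h at 37°C, 5% CO2. MTS added for 2 h and absorbance read at 490 nm minus 690 nm. % cell death calculated against untreated control. Mean of 3 determinations ± S.E.M.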

Calu-6 [4] = assay: Inhibition of cell proliferation in human Calu6 cells at 100 uM after 72 hrs by MTS assay; assay type: functional, cell-based; summary of the method: as §1
[5] = target: LSD1/CoREST complex (Homo sapiens) (UniProt O60341+Q9UKL0); assay: Inhibition of recombinant human LSD1/CoREST at 500 nM preincubated for 5 mins followed by ART-(N,N-dimethyl-K)-QTARKSTGGKAPRKQLA substrate addition measured after 25 mins by fluorescence assay relative to control
K562 [6] = assay: Antiproliferative activity against human K562 cells after 72 hrs by MTS assay; assay type: functional, cell-based; settings: K562, 72 h
MCF7 = assay: Antiproliferative activity against human MCF7 cells after 72 hrs by MTS assay; assay type: functional, cell-based; settings: MCF7, 72 h
Calu-6 [7] = assay: Antiproliferative activity against human Calu6 cells after 72 hrs by MTS assay; assay type: functional, cell-based; settings: Calu-6, 72 h
[8] = target: Lysine-specific histone demethylase 1A (Homo sapiens) (UniProt O60341); assay: Inhibition of LSD1 in human NCI-H526 cells assessed as increase in H3K4me2 marks at promoter of IGFBP2 at 100 uM after 48 hrs by ChIP-qPCr method; assay type: cell-based
Summary of the method: (§2)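 NCI-H526 small cell lung carcinoma cells treated 48 h at 100 µM alongside an untreated control. Cells formaldehyde cross-linked, nuclei sonicated and chromatin enzymatically digested. IP with H3K4me2 antibody (normal rabbit IgG as negative control) on protein G magnetic beads. Purified DNA quantified by TaqMan qPCR at promoter regions; fold change by comparative CT (Livak). SD from three qPCR wells.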

[9] = target: Lysine-specific histone demethylase 1A (Homo sapiens) (UniProt O60341); assay: Inhibition of LSD1 in human NCI-H526 cells assessed as increase in H3K4me2 marks at promoter of FEZ1 at 100 uM after 48 hrs by ChIP-qPCr method; assay type: cell-based; summary of the method: as §2

Sequence of LSD1/CoREST complex (Homo sapiens) (Q9UKL0 whole entry, looked up, other chains not shown): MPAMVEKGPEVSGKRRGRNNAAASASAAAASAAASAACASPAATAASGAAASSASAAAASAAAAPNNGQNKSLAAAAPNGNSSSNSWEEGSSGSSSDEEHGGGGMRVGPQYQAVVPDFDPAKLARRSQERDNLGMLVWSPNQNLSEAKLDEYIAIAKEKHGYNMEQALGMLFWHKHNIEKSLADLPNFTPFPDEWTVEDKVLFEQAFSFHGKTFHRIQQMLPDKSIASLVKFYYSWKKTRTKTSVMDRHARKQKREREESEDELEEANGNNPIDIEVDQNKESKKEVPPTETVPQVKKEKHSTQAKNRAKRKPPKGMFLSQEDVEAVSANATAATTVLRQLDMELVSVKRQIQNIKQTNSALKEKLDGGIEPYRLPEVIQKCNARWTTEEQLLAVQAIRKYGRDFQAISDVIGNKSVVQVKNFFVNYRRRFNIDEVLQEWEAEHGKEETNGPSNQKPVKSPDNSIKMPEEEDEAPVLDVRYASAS

| IC50 (K562 [6]) | IC50 (MCF7) | IC50 (Calu-6 [7]) | Compound | inhibition (Calu-6 [3]) | inhibition (Calu-6 [4]) | inhibition [5] | other results |
| --- | --- | --- | --- | --- | --- | --- | --- |
|  |  |  | CSCC[C@H](NC(=O)[C@H](C)NC(=O)[C@H](CCCNC(=N)N)NC(=O)[C@H](C)N)C(=O)N[C@H]1CCCCNC(=O)CC[C@@H](C(=O)N[C@H](C(=O)NCC(=O)NCC(=O)N[C@@H](CCCCN)C(=O)N[C@@H](C)C(N)=O)[C@@H](C)O)NC(=O)[C@H](CCCCN)NC(=O)[C@H](CCCNC(=N)N)NC(=O)[C@H](C)NC(=O)[C@H]([C@@H](C)O)NC1=O (H-ARAMKTARKETGGKA-NH2; lactam 5-10) | inactive | inactive | 73.4% | Activity (K562 [1]): 11%; Activity (K562 [2]): 53% |
|  |  |  | CSCC[C@H](NC(=O)[C@H](C)NC(=O)[C@H](CCCNC(=N)N)NC(=O)[C@H](C)N)C(=O)N[C@H]1CCCCNC(=O)CC[C@@H](C(N)=O)NC(=O)[C@H](CCCCN)NC(=O)[C@H](CCCNC(=N)N)NC(=O)[C@H](C)NC(=O)[C@H]([C@@H](C)O)NC1=O (H-ARAMKTARKE-NH2; lactam 5-10) | inactive | inactive | 59.8% |  |
| 198 µM | 156 µM | 159 µM | CSCC[C@H](NC(=O)[C@@H](NC(=O)[C@H](CCCNC(=N)N)NC(=O)[C@H](C)N)[C@@H](C)O)C(=O)N[C@H]1CCCCNC(=O)CC[C@@H](C(=O)N[C@H](C(=O)NCC(=O)NCC(=O)N[C@@H](C)C(=O)N[C@@H](C)C(=O)N2CCC[C@H]2C(=O)N[C@@H](CCCNC(=N)N)C(=O)N[C@@H](CCCCN)C(=O)N[C@@H](CCC(N)=O)C(=O)N[C@@H](CC(C)C)C(=O)N[C@@H](C)C(N)=O)[C@@H](C)O)NC(=O)[C@H](CCCCN)NC(=O)[C@H](CCCNC(=N)N)NC(=O)[C@H](C)NC(=O)[C@H]([C@@H](C)O)NC1=O (H-ARTMKTARKETGGAAPRKQLA-NH2; lactam 5-10) |  |  |  |  |
| 42 µM | 1010 µM | 766 µM | CSCC[C@H](NC(=O)[C@@H](NC(=O)[C@H](CCCNC(=N)N)NC(=O)[C@H](C)N)[C@@H](C)O)C(=O)N[C@H]1CCCCNC(=O)CC[C@@H](C(=O)N[C@H](C(=O)N[C@@H](C)C(=O)NCC(=O)N[C@@H](CCCCN)C(=O)N[C@@H](C)C(=O)N2CCC[C@H]2C(=O)N[C@@H](CCCNC(=N)N)C(=O)N[C@@H](CCCCN)C(=O)N[C@@H](CCC(N)=O)C(=O)N[C@@H](CC(C)C)C(=O)N[C@@H](C)C(N)=O)[C@@H](C)O)NC(=O)[C@H](CCCCN)NC(=O)[C@H](CCCNC(=N)N)NC(=O)[C@H](C)NC(=O)[C@H]([C@@H](C)O)NC1=O (H-ARTMKTARKETAGKAPRKQLA-NH2; lactam 5-10) |  |  |  |  |
| 8.2 µM | 154 µM | 93 µM | CSCC[C@H](NC(=O)[C@@H](NC(=O)[C@H](CCCNC(=N)N)NC(=O)[C@H](C)N)[C@@H](C)O)C(=O)N[C@H]1CCCCNC(=O)CC[C@@H](C(=O)N[C@H](C(=O)NCC(=O)NCC(=O)N[C@@H](CCCCN)C(=O)N[C@@H](C)C(=O)N2CCC[C@H]2C(=O)N[C@@H](CCCNC(=N)N)C(=O)N[C@@H](CCCCN)C(=O)N[C@@H](CCC(N)=O)C(=O)N[C@@H](CC(C)C)C(=O)N[C@@H](C)C(N)=O)[C@@H](C)O)NC(=O)[C@H](CCCCN)NC(=O)[C@H](CCCNC(=N)N)NC(=O)[C@H](C)NC(=O)[C@H](C)NC1=O (H-ARTMKAARKETGGKAPRKQLA-NH2; lactam 5-10) |  |  |  |  |
| 139 µM | 1240 µM | 956 µM | CC(C)C[C@H](NC(=O)[C@H](CCC(N)=O)NC(=O)[C@H](CCCCN)NC(=O)[C@H](CCCNC(=N)N)NC(=O)[C@@H]1CCCN1C(=O)[C@H](C)NC(=O)[C@H](CCCCN)NC(=O)CNC(=O)CNC(=O)[C@@H](NC(=O)[C@@H]1CCC(=O)NCCCC[C@H](NC(=O)[C@H](C)NC(=O)[C@@H](NC(=O)[C@H](CCCNC(=N)N)NC(=O)[C@H](C)N)[C@@H](C)O)C(=O)N[C@@H]([C@@H](C)O)C(=O)N[C@@H](C)C(=O)N[C@@H](CCCNC(=N)N)C(=O)N[C@@H](CCCCN)C(=O)N1)[C@@H](C)O)C(=O)N[C@@H](C)C(N)=O (H-ARTAKTARKETGGKAPRKQLA-NH2; lactam 5-10) |  |  |  |  |
|  | 4.4 µM | 7.9 µM | CCCCCCCCCCCCCCCCCC(=O)NCCCC[C@H](NC(=O)[C@H](C)NC(=O)[C@H](CC(C)C)NC(=O)[C@H](CCC(N)=O)NC(=O)[C@H](CCCCN)NC(=O)[C@H](CCCNC(=N)N)NC(=O)[C@@H]1CCCN1C(=O)[C@H](C)NC(=O)[C@H](CCCCN)NC(=O)CNC(=O)CNC(=O)[C@@H](NC(=O)[C@@H]1CCC(=O)NCCCC[C@H](NC(=O)[C@H](CCSC)NC(=O)[C@@H](NC(=O)[C@H](CCCNC(=N)N)NC(=O)[C@H](C)N)[C@@H](C)O)C(=O)N[C@@H]([C@@H](C)O)C(=O)N[C@@H](C)C(=O)N[C@@H](CCCNC(=N)N)C(=O)N[C@@H](CCCCN)C(=O)N1)[C@@H](C)O)C(N)=O |  |  |  |  |
|  |  |  | c1ccc([C@@H]2C[C@H]2NC2CCNCC2)cc1 (relative stereo) |  |  |  | inhibition [8]: Active; inhibition [9]: Active |
| 35.6 µM | 385 µM | 409 µM | CSCC[C@H](NC(=O)[C@@H](NC(=O)[C@H](CCCNC(=N)N)NC(=O)[C@H](C)N)[C@@H](C)O)C(=O)N[C@H]1CCCCNC(=O)CC[C@@H](C(=O)N[C@H](C(=O)NCC(=O)NCC(=O)N[C@@H](CCCCN)C(=O)N[C@@H](C)C(=O)N[C@@H](C)C(=O)N[C@@H](CCCNC(=N)N)C(=O)N[C@@H](CCCCN)C(=O)N[C@@H](CCC(N)=O)C(=O)N[C@@H](CC(C)C)C(=O)N[C@@H](C)C(N)=O)[C@@H](C)O)NC(=O)[C@H](CCCCN)NC(=O)[C@H](CCCNC(=N)N)NC(=O)[C@H](C)NC(=O)[C@H]([C@@H](C)O)NC1=O (H-ARTMKTARKETGGKAARKQLA-NH2; lactam 5-10) |  |  |  |  |
|  |  |  | CSCC[C@H](NC(=O)[C@H](C)NC(=O)[C@H](CCCNC(=N)N)NC(=O)[C@H](C)N)C(=O)N[C@H]1CCCCNC(=O)CC[C@@H](C(=O)N[C@H](C(=O)NCC(=O)NCC(=O)N[C@@H](CCCCN)C(=O)N[C@@H](C)C(=O)N2CCC[C@H]2C(=O)N[C@@H](CCCNC(=N)N)C(=O)N[C@@H](CCCCN)C(N)=O)[C@@H](C)O)NC(=O)[C@H](CCCCN)NC(=O)[C@H](CCCNC(=N)N)NC(=O)[C@H](C)NC(=O)[C@H]([C@@H](C)O)NC1=O (H-ARAMKTARKETGGKAPRK-NH2; lactam 5-10) | inactive | inactive | 98% | Activity (K562 [1]): 9.5%; Activity (K562 [2]): 59% |
|  |  |  | CSCC[C@H](NC(=O)[C@H](C)NC(=O)[C@H](CCCNC(=N)N)NC(=O)[C@H](C)N)C(=O)N[C@H]1CCCCNC(=O)CC[C@@H](C(=O)N[C@H](C(=O)NCC(N)=O)[C@@H](C)O)NC(=O)[C@H](CCCCN)NC(=O)[C@H](CCCNC(=N)N)NC(=O)[C@H](C)NC(=O)[C@H]([C@@H](C)O)NC1=O (H-ARAMKTARKETG-NH2; lactam 5-10) | inactive | inactive | 67.3% | Activity (K562 [1]): 18%; Activity (K562 [2]): 90% |
|  | 4.6 µM | 10.1 µM | CCCCCCCCCCCCCCCCCC(=O)NCCCC[C@H](NC(=O)[C@H](C)NC(=O)[C@H](CC(C)C)NC(=O)[C@H](CCC(N)=O)NC(=O)[C@H](CCCCN)NC(=O)[C@H](CCCNC(=N)N)NC(=O)[C@@H]1CCCN1C(=O)[C@H](C)NC(=O)[C@H](CCCCN)NC(=O)CNC(=O)CNC(=O)[C@@H](NC(=O)[C@@H]1CCC(=O)NCCCC[C@H](NC(=O)[C@H](CCSC)NC(=O)[C@H](C)NC(=O)[C@H](CCCNC(=N)N)NC(=O)[C@H](C)N)C(=O)N[C@@H]([C@@H](C)O)C(=O)N[C@@H](C)C(=O)N[C@@H](CCCNC(=N)N)C(=O)N[C@@H](CCCCN)C(=O)N1)[C@@H](C)O)C(N)=O (H-ARAMKTARKETGGKAPRKQLAK(Stearoyl)-NH2; lactam 5-10) |  |  |  |  |
